# Screening data deposited in PubChem BioAssay by several laboratories.
# Hits are enriched below; roughly 4.8% of the tested compounds scored in any of these assays.
# FLuc act counter: affects firefly luciferase, flagging false hits in luciferase stimulation screens | P08659 | ATPlite luciferase biochemical, luminescence, 10 min; 0 = ATP-free wells, 1 = DMSO control | activation factor at 10 µM | 200,000 tested, under 10 active | AID 1027;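 active means luciferase activation factor, scaled between plate controls, of at least 2 with compound at 10 µM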
# Target sequence (P08659 whole entry, looked up): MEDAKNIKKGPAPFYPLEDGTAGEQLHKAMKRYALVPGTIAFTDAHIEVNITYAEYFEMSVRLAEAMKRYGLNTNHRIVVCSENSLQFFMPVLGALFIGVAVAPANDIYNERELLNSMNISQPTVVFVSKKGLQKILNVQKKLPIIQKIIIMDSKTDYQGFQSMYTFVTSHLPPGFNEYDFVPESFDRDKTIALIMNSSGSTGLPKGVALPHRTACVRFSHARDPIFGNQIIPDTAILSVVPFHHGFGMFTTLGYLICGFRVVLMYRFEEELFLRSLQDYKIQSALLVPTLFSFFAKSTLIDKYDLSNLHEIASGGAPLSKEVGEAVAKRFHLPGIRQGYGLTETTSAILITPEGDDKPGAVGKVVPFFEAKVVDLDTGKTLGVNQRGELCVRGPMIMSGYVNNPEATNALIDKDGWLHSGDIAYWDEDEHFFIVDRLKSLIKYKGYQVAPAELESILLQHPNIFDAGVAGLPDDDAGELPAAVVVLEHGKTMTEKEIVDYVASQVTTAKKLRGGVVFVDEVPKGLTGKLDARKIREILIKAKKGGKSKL
#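 Assay system – cell-free luciferase reagent · Medium – PBS-based ATP solution · Dosing – test compounds dosed from 2 mM stocks in 100% DMSO · Timing – 10 min, room temperature · Technique – light output (luminescence) · Measure – luminescence gain marking luciferase activators · Controls – No-ATP low control, compound-free enzyme-plus-ATP high control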
# APP 5'UTR act: APP 5'UTR luciferase reporter activation; SH-SY5Y APP 5'UTR luciferase reporter, luminescence; zero percent = DMSO vehicle wells; activation, % at 2 µM; 1% of 190,000 active;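 active means activation above a set limit, based on mean plus 3 SD of controls, cut at about 140% in these data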
# STAT1 act: increases IFN-gamma driven STAT1 reporter signal | NIH 3T3 STAT1-luciferase reporter, luminescence; 100% = IFN-gamma alone, no compound | activation (% of control), % at 5.5 µM | 2.6% of 200,000 active | AID 932;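 active means activation above the screen-wide mean activation plus 3 SD, cut at about 130% in these data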;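 further: raw ratio to IFN-gamma control signal so 100% means no change and 0% no light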
# FLuc inhib CS: inhibits firefly luciferase, flagging false hits in luciferase inhibition screens. P08659. inhibition, % at 10 µM. ATPLite firefly luciferase biochemical luminescence, 10 min. 1.5% of 200,000 active;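 active means inhibition above about 50% when tested at 10 µM, limit read from the data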
# APP transl inh: APP translation inhibition; SH-SY5Y APP 5'UTR-luciferase reporter, luminescence; inhibition, % at 2 µM; 0.82% of 190,000 active; AID 1285;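 active means inhibition above a set limit, derived from the sample mean plus 3 SD, cut at about 45% in these data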
# NF-kB neuron act: NF-kB expression increase, human neuronal cells | NF-kB reporter expression; hits give high values | fold change at 12.5 µM | 1.6% of 190,000 active | AID 1239; in the data active means fold change above about 3.3
# * marks the source's active call; other numbers are inactive results; . = not tested or not shown.
SMILES,FLuc act counter,APP 5'UTR act,STAT1 act,FLuc inhib CS,APP transl inh,NF-kB neuron act
O=C(CSc1cccc[n+]1[O-])C12CC3CC(CC(C3)C1)C2,1,-3,101,2,3,1.3
CCN(CC)CCNc1cc(C)nc2c1C(=O)C(=O)C=C2N1CCCCC1,0.9,-67,109,6,67*,0.67
c1csc(-c2ccc3ccccc3n2)c1,0.6,43,147*,40,-43,2.2
COc1cc(/C=C(\NC(C)=O)C(=O)Nc2cccc(O)c2)ccc1OC(C)=O,1,5,98,-3,-6,1.1
O=C(NC(=S)Nc1ccc2c(c1)OCO2)c1ccc(Cl)cc1,1,165*,130*,3,-165,2.5
CCCOC1CCCN(C(=O)CCc2nnc(Cc3cccc(C)c3)o2)C1 (stereo not given),1.1,13,143*,-7,-13,2.1
CCC1C/C(=C/c2ccco2)C(=O)/C(=C/c2ccco2)C1 (stereo not given),1.1,21,96,-9,-21,1
Cc1ccc(Nc2nnc(SCC(=O)Nc3cccnc3Cl)s2)cc1C,0.4,12,91,63*,-12,1.1
CN=c1scc(-c2cccs2)n1/N=C/c1ccc(O)c(O)c1O,0,-21,58,98*,21,5*
O=C(O)/C=C/c1ccc2ccccc2n1,1,2,94,-4,-2,1.2
CCN1CCN(C(=S)Nc2cccc([N+](=O)[O-])c2)CC1,1.1,-3,87,-5,2,0.99
CCCCc1nnc(NC(=O)C=C(C)C)s1,1,14,100,0,-14,1.4
CC(=O)Oc1ccc(C2C3=C(CC(C)(C)CC3=O)Nc3cc4c(cc32)OCCO4)cc1 (stereo not given),1.1,11,90,-7,-10,1
Cc1ccc(C(=O)NC2CCc3ccccc3C2=O)cc1 (stereo not given),0.4,156*,141*,62*,-156,3.9*
Cn1cc(CNCc2ccc(-n3cccn3)cc2)c(-c2ccccc2F)n1,1,32,89,-4,-32,1.1
CCOC(=O)c1sc(NC(=S)NC(=O)c2ccccc2)nc1C,0.6,86,126,37,-86,2
Cc1cc(/C=C2/NC(=O)N(Cc3ccccc3F)C2=O)c(C)n1C(C)C,1,2,100,2,-2,0.99
OC(COCc1ccc2c(c1)OCO2)CN1CCN(Cc2ccccc2)CC1 (stereo not given),1,-51,99,-2,51*,1.2
Cc1cc(C(F)F)nn1CC(=O)Nc1cc([N+](=O)[O-])ccc1F,1.1,1,99,-8,-1,1.2
CC(NCC(c1ccco1)N1CCCCC1)C(=O)NC1CCCC1 (stereo not given),0.3,-7,96,74*,7,1.2
Cc1ccc(OC(=O)C2c3ccccc3Oc3ccccc32)cc1C,1,21,108,-1,-21,4.6*
CN1C2C=C3C(C#N)=C(N)C(C#N)(C#N)[C@H](c4c(F)cccc4F)[C@H]3C1CC2 (stereo not given in full),1,-47,100,-4,47*,1.3
COC(=O)c1sc(NC(=O)c2oc3ccccc3c2C)nc1C,0.9,27,144*,6,-27,2.5
COc1cccc(C(=O)NCCC2=CCCCC2)c1,0.7,153*,122,26,-153,3.3
CC(C)(C)C(=O)NC(=S)NNC(=O)c1ccc(Cl)cc1Cl,1,10,95,-5,-10,0.82
SMILES,FLuc act counter,APP 5'UTR act,STAT1 act,FLuc inhib CS,APP transl inh,NF-kB neuron act
Cc1ccc(C(=O)ONc2ccc(N=O)cc2)cc1,0,3,99,97*,-3,1
CN1C2C=C3C(C#N)=C(N)C(C#N)(C#N)[C@@H](c4cccs4)C3C1CC2 (stereo not given in full),1,-3,103,-2,3,4.4*
C/C(=N\NC(=O)c1ccn(C)n1)c1cccc(NC(=O)c2ccncc2)c1,0.8,-3,120,24,3,1
O=C(Nc1cccc(-c2nc3cc(Cl)ccc3o2)c1)C1CCCO1 (stereo not given),1,.,130*,3,-20,3.4*
Nc1nnc(-c2ccc(F)cc2)s1,1,7,103,1,-7,1.2
CCOc1cc(N2CCOCC2)c(OCC)cc1NC(=O)COc1ncnc2ccccc12,1.1,-17,106,-7,17,1.1
N/C(=N\OC(=O)c1ccccc1Cl)c1ccccn1,0.1,123,31,93*,-123,0.88
COC(=O)C1=C(C)NC(C)=C(C(=O)OC)C1c1ccccc1OCc1c(C)no[n+]1[O-],1,9,101,0,-9,1.2
COc1ccccc1C(=O)NCCc1c(C)[nH]c2c(C)ccc(F)c12,1,-8,101,-4,8,1.3
O=C(Nc1nnc(Cc2ccccc2)s1)c1ccco1,0.9,15,118,14,-15,1.6
Cc1cccc2[nH]c(-c3ccc(NC(=O)c4ccco4)cc3)nc12,0.8,102,130*,23,-102,2.1
COC(=O)c1c(-c2cccc(C)c2)csc1NC(=O)C1CCCO1 (stereo not given),1,34,110,-4,-34,1.1
CC(C)C(=O)Nc1ccc(-c2nc3cccnc3o2)cc1,0.3,151*,147*,67*,-151,2.7
COc1ccc(S(=O)(=O)Nc2ccc(Oc3ncccn3)c(Cl)c2)cc1,1.1,-45,101,-5,46*,1.4
CC1=CC(C)(C)N2C(=O)C(=O)c3cc(OC(=O)c4ccco4)cc1c32,1.1,-66,92,-9,66*,2
CC(CC(=O)Nc1nc2ccccc2[nH]1)c1ccccc1 (stereo not given),0.8,123,145*,25,-123,2.5
COc1cc(C(=O)Nc2ccc3c(c2)OCO3)ccc1OCc1c(C)noc1C,1,10,92,3,-10,1.2
Cc1[nH]c2ccccc2c1C1(O)C(=O)N(Cc2ccc3c(c2)OCO3)c2ccccc21 (stereo not given),1,15,87,-3,-15,3.3*
O=C(CSc1ccc(-c2ccccn2)nn1)N1CCCc2ccccc21,1,3,97,4,-2,0.95
O=C(O)CCN1C(=O)c2ccc(NC(=O)Cc3ccc(Cl)cc3)cc2C1=O,1,14,100,-2,-14,.
Cc1cccc(N2CCN(CC(=O)NCC3CCCCC3)CC2)c1C,1,-18,96,-1,18,1.2
Cc1ccc(S(=O)(=O)N2CCN(C(=O)CSc3ncc(C(F)(F)F)cc3Cl)CC2)cc1,0.4,2,93,58*,-2,0.95
COc1ccc(-c2[nH]ncc2N=Nc2ccccc2)cc1,1,-18,130*,-1,18,1.6
O=C(/C(C=Nc1cc2c(oc1=O)CCCC2=O)=C(\O)c1ccccc1)c1ccccc1,1.1,30,149*,-6,-30,1.2
